Assay outcomes (PubChem)
ROMK primary – ROMK potassium channel modulators, primary screen, cell-based, thallium flux, MLSMR library; ATP-sensitive inward rectifier potassium channel 1 (Homo sapiens), P48048; B-score at 10 µM; hit rate 2% among 130,000; Tet-inducible ROMK, thallium flux fluorescence; actives lie on both sides;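 active = signal ratio slope over the read window, or its plate-corrected B-score, at least 3 SD from the plate mean, either direction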;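 note: B-score of the F/F0 ratio slope over 7 to 12 s after thallium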
PKD1 inh – inhibitors of human PKD1 kinase, biochemical, fluorescence polarization. Serine/threonine-protein kinase D1 (Homo sapiens), Q15139. PKD1 kinase fluorescence polarization assay. inhibition, % (no concentration beside the values). hit rate 0.056% among 200,000. AID 797, 2007; in the data active = inhibition above about 50%
Arbovirus anti – antivirals against arbovirus infection, primary screen, cell-based, full library, 10K replicate subset; hit rate 0.37% among 200,000; arbovirus infection cell-based antiviral screen; AID 1251, 2008; inhibition, % at 10 µM; in the data active = inhibition above about 30%
MDM2 E3 inh – MDM2-luciferase reporter signal enhancers, primary screen, MDM2 E3 ligase inhibitor project, cell-based, luminescence, 1536-well; AID 1230, 2008; signal enhancement, % at 5 µM; hit rate 0.11% among 210,000; E3 ubiquitin-protein ligase Mdm2 (Homo sapiens), Q00987; cell-based MDM2 ubiquitination luciferase reporter, 2 h; 0 = plate control, 100 = twice control, blank-subtracted;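 active = signal enhancement of 30% or more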;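 note: luminescence tracks abundance of the self-degrading MDM2-luciferase fusion protein; higher signal means inhibition of MDM2 E3 ligase activity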
Target sequence (Q00987 whole entry, looked up, the tested form may be a part): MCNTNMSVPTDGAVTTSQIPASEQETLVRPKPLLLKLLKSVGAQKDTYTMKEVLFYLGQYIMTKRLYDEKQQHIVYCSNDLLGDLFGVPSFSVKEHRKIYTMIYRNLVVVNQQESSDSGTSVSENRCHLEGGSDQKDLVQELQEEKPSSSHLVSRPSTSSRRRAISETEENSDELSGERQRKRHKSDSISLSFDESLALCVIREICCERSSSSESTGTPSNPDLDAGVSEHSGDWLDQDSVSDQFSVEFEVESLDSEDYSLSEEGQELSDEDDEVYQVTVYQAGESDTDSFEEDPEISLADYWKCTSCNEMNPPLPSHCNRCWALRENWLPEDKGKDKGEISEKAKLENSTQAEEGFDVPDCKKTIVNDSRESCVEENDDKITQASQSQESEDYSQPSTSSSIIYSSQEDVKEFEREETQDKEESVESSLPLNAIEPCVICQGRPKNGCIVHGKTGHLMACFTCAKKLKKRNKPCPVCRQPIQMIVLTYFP
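Assay system: stable mammalian line carrying autodegrading MDM2–luciferase fusion reporter; Input: 2000 cells in each well; Compound dosing: single-point 5 µM; Schedule: 2 h compound exposure at 37 °C; Signal: SteadyLite luciferase luminescence after 15 min room-temperature reagent incubation; Evaluation: % luminescence enhancement versus blank-corrected plate control mean; Benchmarks: plate controls and plate blanks.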
Calpain2 inh – inhibitors of pig calpain II, primary screen, biochemical, fluorogenic peptide substrate, 1536-well; purified calpain II, 30 min; inhibition, % at 16 µM; hit rate 0.37% among 220,000;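 active = inhibition above about 50%, limit read from the data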
KCC2 mod – KCC2 cotransporter modulators, thallium flux, primary screen, cell-based, HEK293 KCC2, FluoZin-2 fluorescence, MLSMR | Solute carrier family 12 member 5 (Homo sapiens), Q9H2X9 | KCC2 cells, thallium flux FluoZin-2 fluorescence | B-score of Tl+ flux slope (higher = more flux/activation; lower = inhibition) at 10 µM | hit rate 2.2% among 190,000;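 active = thallium flux slope and its plate-corrected score both differing from the plate sample mean at a set confidence after two filtering rounds, in either direction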;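 note: slope of fluorescence scaled to starting intensity during 10 to 20 s after thallium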
KCC2 sec1 – KCC2 modulators in sodium-free buffer, confirmation, cell-based, HEK293 KCC2, thallium flux, secondary assay; FluoZin2 fluorescence; active compounds read high; hit rate 15% among 3,700; normalised thallium flux (F/F0 slope) at 10 µM; shares compounds with KCC2 mod; AID 1713, 2009;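 active = thallium flux slope above the same plate's solvent-only control mean plus 3 SD; inconclusive = the two replicate wells disagree; inactive = no significant difference from solvent-only control wells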
KCC2 bumet counter – thallium flux persisting under bumetanide in KCC2 cells, confirmation, counter-screen for KCC2 modulator project, cell-based, HEK293 KCC2, FluoZin2, secondary assay 3; shares compounds with KCC2 mod; HEK293-KCC2 + bumetanide/ouabain; active compounds read high; normalized thallium flux at 10 µM; hit rate 49% among 3,700; AID 1714, 2009;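 active = thallium entry rate above the same plate's blocked-transporter control wells by more than 3 SD; inconclusive = the two repeat wells disagree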;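 note: raw slope of fluorescence over initial fluorescence between 10 and 20 s after thallium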
KCC2 secondary2 – KCC2 modulators without ouabain present, confirmation, cell-based, HEK293 KCC2, thallium flux, FluoZin2, secondary assay 2. hit rate 23% among 3,700. thallium flux FluoZin2 fluorescence; actives lie on both sides; F/F0 rise rate, 10–20 s post-thallium. shares compounds with KCC2 mod. normalized thallium flux at 10 µM;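 active = thallium flux slope more than 3 SD above or below the plate's solvent-only control mean, mostly below; inconclusive = the two repeat wells disagreed; inactive = no significant shift from solvent-only controls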;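 note: raw slope with 0.1% DMSO as baseline and bumetanide as block control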
HEK counter1 – thallium flux modulation in parental HEK cells, confirmation, counter-screen for KCC2 modulator project, cell-based, counterscreen 1; shares compounds with KCC2 mod; HEK293 parental cells, thallium flux FluoZin2, ouabain; baseline-ratio fluorescence slope, 10–20 s after thallium; thallium flux rate (normalised fluorescence) at 10 µM; hit rate 46% among 3,700; AID 1716, 2009;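 active = thallium flux rate significantly above the same plate's solvent-only control wells, beyond their mean plus 3 SD; inconclusive = the two replicate wells gave conflicting results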
KCC2 retest ouab – KCC2 inhibitors and activators, ouabain retest, confirmation, HEK-KCC2 cells; shares compounds with KCC2 mod; HEK293-KCC2, thallium flux FluoZin2 fluorescence; bidirectional: low = inhibitor, high = activator; raw Tl+ flux slope (below DMSO = inhibition, above = activation) at 10 µM; hit rate 48% among 3,700; AID 1717, 2009;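 active = thallium flux slope beyond 3 SD from same-plate DMSO control mean in most replicates, usually higher, sometimes lower; inconclusive = repeat tests gave conflicting results; inactive = no significant difference from controls in most replicates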;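 note: slope of initial-normalized fluorescence between seconds 10 and 20 after thallium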
HEK293 Tl flux2 – native HEK Tl+ uptake effects, second counter-screen – HEK cells, counterscreen 2, counter-screen for KCC2 modulator project, confirmation; shares compounds with KCC2 mod; HEK293 parental, thallium flux FluoZin-2 fluorescence slope; thallium flux slope at 10 µM; hit rate 33% among 3,700; AID 1718, 2009;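 active = thallium flux slope above the same plate's solvent-control mean plus 3 SD in both duplicate wells; inconclusive = duplicate wells that disagreed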;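 note: run without ouabain in cells lacking the KCC2 cotransporter; slope of fluorescence scaled to its starting value between 10 and 20 s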
* hit, by the source's call. Sampled rows, rich in hits. Any-hit rate of the full collection: about 3.7%.

For CC(C)(C)C(=O)NC(=S)N1CCc2ccccc21 the results were PKD1 inh 3, Arbovirus anti -13, MDM2 E3 inh -9, Calpain2 inh 1, KCC2 mod 22*, KCC2 sec1 0.024*, KCC2 bumet counter 0.1*, KCC2 secondary2 0.052*, HEK counter1 inconclusive, KCC2 retest ouab 0.066* and HEK293 Tl flux2 0.037*.
CCCCC(=O)c1c(O)c2ccccc2oc1=O was read as PKD1 inh -4, Arbovirus anti 7, MDM2 E3 inh -24, Calpain2 inh 17 and KCC2 mod -0.13.
`CCCCCn1c2c(c(=N)c3ccccc31)CCC2` gave ROMK primary -1.4, MDM2 E3 inh -36, Calpain2 inh -20 and KCC2 mod -0.53.
O=C(O)CCc1ccc(-c2ccc(F)cc2)n1CCC(=O)O was read as ROMK primary 1.1, PKD1 inh -4, Arbovirus anti 1, MDM2 E3 inh -10, Calpain2 inh -64, KCC2 mod 3.2*, KCC2 sec1 0.01, KCC2 bumet counter inconclusive, KCC2 secondary2 0.034, HEK counter1 0.008, KCC2 retest ouab 0.023 and HEK293 Tl flux2 0.011.
Screening CC1CCCCC1NC(=O)CCCn1c(=S)[nH]c2ccccc2c1=O (stereo unspecified) returned ROMK primary 0.57, PKD1 inh -1, Arbovirus anti 5, MDM2 E3 inh -2, Calpain2 inh 12 and KCC2 mod 0.47.
For C=CCn1c(C)cc(C(=O)COC(=O)/C=C/c2cccc(OC)c2)c1C the results were ROMK primary 0.59, PKD1 inh -11, Arbovirus anti 9, MDM2 E3 inh -13 and Calpain2 inh 12.
`COc1ccc(Nc2cc(C)nc3ccccc23)cc1` gave ROMK primary -1.9, PKD1 inh -10, Arbovirus anti 3, MDM2 E3 inh -1, Calpain2 inh 13, KCC2 mod 1.3, KCC2 sec1 0.0098, KCC2 bumet counter 0.008*, KCC2 secondary2 0.03, HEK counter1 0.0073, KCC2 retest ouab 0.021 and HEK293 Tl flux2 0.011.
Screening CCCn1c(N)c(C(=O)CSc2nnc(Cc3ccccc3)o2)c(=O)n(C)c1=O returned PKD1 inh -6, Arbovirus anti 4, MDM2 E3 inh -7, Calpain2 inh 0, KCC2 mod -8.8*, KCC2 sec1 0.0068, KCC2 bumet counter 0.0049, KCC2 secondary2 0.02*, HEK counter1 0.0086, KCC2 retest ouab 0.015* and HEK293 Tl flux2 0.012.
COc1cccc(-c2nn(C)c3sc(C(=O)NCc4ccc(C)cc4)cc23)c1 was read as ROMK primary 1.4, PKD1 inh -6, Arbovirus anti 2, MDM2 E3 inh -13, Calpain2 inh -45 and KCC2 mod 0.32.
COc1ccc2nc(SCC(=O)Nc3ccc4c(c3)OCCO4)[nH]c2c1 was read as PKD1 inh -11, Arbovirus anti -2, MDM2 E3 inh -11, Calpain2 inh -5, KCC2 mod -2.5*, KCC2 sec1 0.0072, KCC2 bumet counter 0.0048, KCC2 secondary2 0.03, HEK counter1 0.0073, KCC2 retest ouab 0.02 and HEK293 Tl flux2 0.011.
COc1ccccc1NC(=O)c1oc2ccccc2c1NC(=O)c1cc(OC)c(OC)c(OC)c1 was read as PKD1 inh -8 and KCC2 mod 0.43.
Screening CCOC(=O)c1c(C)[nH]c(C)c1C(=O)COC(=O)/C=C/c1ccc(Cl)cc1 returned ROMK primary 0.25, PKD1 inh 12, Arbovirus anti 2, MDM2 E3 inh 2, Calpain2 inh -2 and KCC2 mod -2.1.
For COc1cc(/C=N/n2nnnc2Nc2ccccc2)cc(OC)c1OC the results were ROMK primary 1.3, PKD1 inh -5, Arbovirus anti 3, MDM2 E3 inh 1, Calpain2 inh 13 and KCC2 mod 0.87.
CN(CC(=O)N1CC(=O)N(CCc2ccccc2)C(=O)C1)S(=O)(=O)c1cccc2nsnc12 was read as PKD1 inh -6, Arbovirus anti 4, MDM2 E3 inh -6, Calpain2 inh -22, KCC2 mod -4*, KCC2 sec1 0.0058, KCC2 bumet counter 0.0056*, KCC2 secondary2 inconclusive, HEK counter1 0.0085, KCC2 retest ouab inconclusive and HEK293 Tl flux2 0.012.
For COc1ccc(S(=O)(=O)NCCSCc2ccco2)cc1Cl the results were ROMK primary -1.9, PKD1 inh -6, Arbovirus anti 4, MDM2 E3 inh -9, Calpain2 inh -13, KCC2 mod 6.4*, KCC2 sec1 0.006, KCC2 bumet counter 0.0045, KCC2 secondary2 0.03, HEK counter1 0.0071, KCC2 retest ouab 0.017 and HEK293 Tl flux2 0.011.
